# In PMC6099444 (Journal of Clinical Pharmacology, 2018):
# “Also recorded” adds a separate entry of the source.
# What was measured:
# Type in all cases: in vivo, human
# Urine pharmacokinetics = settings: for Ae0‐24: urine; for Ae0‐24 / CLR0‐24: geometric LS mean (95% CI)
# urine uric acid = experiment: Urine uric acid pharmacodynamics; settings: for CLUR, Mean (SD) / FEUA, Mean (SD) / AeUR, Change From Baseline (%) / CLUR, Change From Baseline (%) / FEUA, Change From Baseline (%) / AeUR, Mean (SD) / AeUR, %Change From Baseline / CLUR, %Change From Baseline / FEUA, %Change From Baseline: ALLO 300 mg or both; for AeUR, Change From Baseline (%) / CLUR, Change From Baseline (%) / FEUA, Change From Baseline (%) / AeUR, %Change From Baseline / CLUR, %Change From Baseline / FEUA, %Change From Baseline: mean (SD)
# How it was run: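 Total-catch urine was collected days 1, 7, 8, 14, 21 in intervals from 0–1 to 22–24 h postdose. Water: 240 mL on waking and at 22 h, 160 mL frequently postdose. Uric acid and creatinine were assayed centrally. AeUR = concentration × volume; CLUR = AeUR/plasma urate AUC same interval; fractional excretion = (CLUR/CrCl) × 100; rate = AeUR/interval hours. % change uses time-matched day −1 baseline.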
# [1] = Plasma pharmacokinetics, phase 1b multiple-dose drug-drug interaction study; settings: for plasma exposure on coadministration, result in words: verinurad: with allopurinol 300 mg, colchicine: with verinurad 10 mg
# How it was run: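 Adult males with gout were randomized 1:1 to two sequences. They took a once-daily oral xanthine oxidase inhibitor 300 mg or urate reabsorption inhibitor 10 mg alone (days 1–7), both (days 8–14), then the other agent (days 15–21). Fasted overnight, no food 4 h postdose. Plasma was sampled days −1, 7, 14, 21 predose to 24 h. Parent and metabolite were measured by LC-MS/MS (methanol precipitation, isotope internal standards). Noncompartmental Tmax, Cmax, AUC0‐24; geometric LS mean ratio combo/alone.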
# serum uric acid = experiment: Serum uric acid pharmacodynamics in adult male subjects with gout; settings: verinurad 10 mg, allopurinol 300 mg, once daily for 7 days, alone or combined
# How it was run: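 Adult males with gout received a once-daily oral xanthine oxidase inhibitor 300 mg, a urate reabsorption inhibitor 10 mg, or both for 7 days each in a randomized crossover sequence. Fasted overnight before sampling. Serum was drawn days 7, 14, 21 predose to 24 h postdose, with extra predose points day 1, and uric acid measured by a central lab. Read-out is maximum % change from time-matched day −1 baseline.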
# [2] = treatment ALLO 300 mg once daily
# [3] = treatment VERU 10 mg + ALLO 300 mg once daily
# [4] = 0‐ to 12‐hour interval, VERU 10 mg
# [5] = 0‐ to 12‐hour interval, multiple daily doses VERU 10 mg
# [6] = 0‐ to 24‐hour interval, VERU 10 mg
# [7] = 12‐ to 24‐hour interval, VERU 10 mg
# [8] = VERU 10 mg + ALLO 300 mg compared with allopurinol alone
# [9] = VERU 10 mg + ALLO 300 mg compared with allopurinol alone, plasma
# [10] = VERU 10 mg + ALLO 300 mg compared with allopurinol alone, plasma, listed as oxypurinol
# [11] = treatment VERU 10 mg once daily
compound,measurement,setting,value
"Oc1ncnc2[nH]ncc12 [Allopurinol, allopurinol]",Ae0‐24,Urine pharmacokinetics; [2],25.4 (22.1‐29.2) mg
same,Ae0‐24,Urine pharmacokinetics; [3],22.7 (19.2‐26.9) mg
same,decrease in 24 hr fractional excretion of urate compared with baseline,"urine uric acid; 0-24 h, allopurinol 300 mg",12.0%
same,decrease in CLUR compared with baseline,"urine uric acid; 0-24 h, allopurinol 300 mg",8.5%
same,decrease in 24‐hour AeUR compared with baseline,"urine uric acid; 0-24 h, allopurinol 300 mg alone or with verinurad 10 mg",47.4%
same,"CLUR, Mean (SD)",urine uric acid; [4],6.50 (1.18) mL/min
same,"FEUA, Mean (SD)",urine uric acid; [4],4.06 (0.47) %
same,"AeUR, Change From Baseline (%)",urine uric acid; [4],−46.8 (7.3) %
same,"CLUR, Change From Baseline (%)",urine uric acid; [4],−6.0 (12.0) %
same,"FEUA, Change From Baseline (%)",urine uric acid; [4],−9.7 (9.2) %
same,"AeUR, Mean (SD)",urine uric acid; [5],231 (45) mg
same,"AeUR, Mean (SD)",urine uric acid; [6],363 (73) mg
same,"CLUR, Mean (SD)",urine uric acid; [6],5.00 (1.13) mL/min
same,"FEUA, Mean (SD)",urine uric acid; [6],3.69 (0.59) %
same,"AeUR, %Change From Baseline",urine uric acid; [6],−47.4 (7.6) %
same,"CLUR, %Change From Baseline",urine uric acid; [6],−8.50 (14.8) %
same,"FEUA, %Change From Baseline",urine uric acid; [6],−12.0 (12.2) %
same,decrease in rate of uric acid excretion,"urine uric acid; 2‐3 hour urine collection interval postdose, allopurinol 300 mg",46%
same,"CLUR, Mean (SD)",urine uric acid; [7],3.62 (1.30) mL/min
same,"FEUA, Mean (SD)",urine uric acid; [7],3.19 (0.62) %
same,"AeUR, Change From Baseline (%)",urine uric acid; [7],−45.4 (14.5) %
same,"CLUR, Change From Baseline (%)",urine uric acid; [7],−9.4 (23.2) %
same,"FEUA, Change From Baseline (%)",urine uric acid; [7],−7.6 (14.6) %
same,maximum rate of uric acid excreted in urine compared with the maximum observed baseline rate,"urine uric acid; highest mean rate, 2‐3 hour urine collection interval postdose (combination 2‐3 and 3‐4 hour), verinurad 10 mg, allopurinol 300 mg",−46%
same,"AUC on coadministration of verinurad, result in words",[1]; [8],unaffected; also recorded: unaltered
same,increase in Cmax on coadministration of verinurad,[1]; [9],33%
same,Cmax,"[1]; treatment ALLO 300 mg once daily, plasma, geometric LS mean (95% CI)",1.13 (0.89‐1.43) μg/mL
same,maximum decrease in serum urate,serum uric acid,43%
"COc1cc2c(c(OC)c1OC)-c1ccc(OC)c(=O)cc1[C@@H](NC(C)=O)CC2 [Colchicine, colchicine, reference compound]","plasma exposure on coadministration, result in words",[1],unaltered
"O=c1[nH]c(=O)c2c[nH]nc2[nH]1 [Oxypurinol, oxypurinol]",increase in renal clearance on coadministration of verinurad,Urine pharmacokinetics; [8],93%
same,increase in urinary excretion on coadministration of verinurad,Urine pharmacokinetics; [8],19%
same,Ae0‐24,Urine pharmacokinetics; [2],231 (216‐248) mg
same,Ae0‐24,Urine pharmacokinetics; [3],275 (262‐290) mg
same,decrease in AUC on coadministration of verinurad,[1]; [9],38%
same,decrease in Cmax on coadministration of verinurad,[1]; [9],32%
same,decrease in AUC on coadministration of verinurad,[1]; [10],approximately 38%
same,decrease in Cmax on coadministration of verinurad,[1]; [10],approximately 32%
same,Cmax,"[1]; male, human, plasma, oral, 300 mg",12800 ng/mL
CC(C)(Sc1ccncc1-c1ccc(C#N)c2ccccc12)C(=O)O [Verinurad],CLR0‐24,Urine pharmacokinetics; [3],9.75 (7.73‐12.3) mL/min
same,Ae0‐24,Urine pharmacokinetics; [3],67.2 (51.7‐87.4) μg
same,CLR0‐24,Urine pharmacokinetics; [11],9.28 (7.43‐11.6) mL/min
same,Ae0‐24,Urine pharmacokinetics; [11],66.8 (51.8‐86.1) μg
same,"CLUR, Mean (SD)",urine uric acid; [4],16.3 (4.57) mL/min
same,"FEUA, Mean (SD)",urine uric acid; [4],11.6 (3.77) %
same,"AeUR, Change From Baseline (%)",urine uric acid; [4],21.4 (23.3) %
same,"CLUR, Change From Baseline (%)",urine uric acid; [4],153 (77.0) %
same,"FEUA, Change From Baseline (%)",urine uric acid; [4],160 (96.6) %
same,"AeUR, Mean (SD)",urine uric acid; [5],490 (71) mg
same,"AeUR, Mean (SD)",urine uric acid; [6],739 (84) mg
same,"CLUR, Mean (SD)",urine uric acid; [6],11.5 (2.74) mL/min
same,"FEUA, Mean (SD)",urine uric acid; [6],9.19 (3.28) %
same,"AeUR, %Change From Baseline",urine uric acid; [6],9.9 (21.5) %
same,"CLUR, %Change From Baseline",urine uric acid; [6],122 (105) %
same,"FEUA, %Change From Baseline",urine uric acid; [6],77.4 (36.0) %
same,"AeUR, Mean (SD)",urine uric acid; [7],250 (52) mg
same,"CLUR, Mean (SD)",urine uric acid; [7],6.74 (0.96) mL/min
same,"FEUA, Mean (SD)",urine uric acid; [7],5.88 (1.78) %
same,"AeUR, Change From Baseline (%)",urine uric acid; [7],4.2 (48.0) %
same,"CLUR, Change From Baseline (%)",urine uric acid; [7],95.5 (148) %
same,"FEUA, Change From Baseline (%)",urine uric acid; [7],49.9 (21.9) %
same,"plasma exposure on coadministration, result in words",[1],unaffected
same,maximum decrease in serum urate,serum uric acid,51%
